# In ChEMBL document CHEMBL3593174, “Amantelides A and B, Polyhydroxylated Macrolides with Differential Broad-Spectrum Cytotoxicity from a Guamanian Marine Cyanobacterium” (J Nat Prod, 2015):
# Assays:
# [1] = system: Pseudomonas aeruginosa; experiment: Antimicrobial activity against Pseudomonas aeruginosa ATCC 27853 after 24 hrs by broth microdilution method; type: functional; details: ATCC 27853, 24 h
# Procedure, shortened: (§1)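 Broth microdilution in Mueller–Hinton broth; colony grown 6–8 h at 37 °C, adjusted to 0.5 McFarland then diluted 100-fold as inoculum. Treated 24 h at 37 °C, 150 rpm; 0.02% v/v resazurin added, fluorescence read at ex 530/em 590 nm. Oxacillin (S. aureus) or nalidixic acid (P. aeruginosa) positive controls, MHB-only sterility control; % inhibition relative to solvent control.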
# [2] = system: HT-29; experiment: Cytotoxicity against human HT-29 cells after 48 hrs by MTT assay; type: functional, cell-based; details: HT-29, 48 h
# Procedure, shortened: (§2)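 HeLa (3000) or HT29 (12 500 cells/well) grown in DMEM with 10% FBS, 5% CO2, 37 °C; treated with graded concentrations 24 h after seeding, DMSO solvent control, then incubated 48 h before MTT viability read-out; IC50 fitted from duplicate experiments.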
# [3] = system: Lindra thalassiae; experiment: Antifungal activity against Lindra thalassiae assessed as growth inhibition at 62.5 ug/ml; type: functional; details: Lindriella thalassiae; read-out: GI
# Procedure, shortened: (§3)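 Fungus (Lindra thalassiae, Dendryphiella salina or Fusarium sp.) exposed to sample dissolved in MeOH, serially diluted, added to molten YPM P/S agar; MeOH-only solvent controls plus media-only wells; triplicate wells; 1 mm2 plug of culture transferred per well, 26 °C. Scored when media controls fully covered by hyphae: hyphae-containing squares counted through window screen; % inhibition versus solvent control.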
# [4] = Antifungal activity against Dendryphiella salina assessed as growth inhibition at 62.5 ug/ml; type: functional; details: Paradendryphiella salina; procedure, shortened: as §3
# [5] = Antifungal activity against Dendryphiella salina assessed as growth inhibition at 6.25 ug/ml; type: functional; details: Paradendryphiella salina; procedure, shortened: as §3
# [6] = system: HeLa; experiment: Cytotoxicity against human HeLa cells after 48 hrs by MTT assay; type: functional, cell-based; procedure, shortened: as §2
# [7] = system: Staphylococcus aureus; experiment: Antimicrobial activity against Staphylococcus aureus ATCC 6538 after 24 hrs by broth microdilution method; type: functional; details: ATCC 6538, 24 h; procedure, shortened: as §1
# [8] = system: Fusarium sp.; experiment: Antifungal activity against Fusarium sp. assessed as growth inhibition at 62.5 ug/ml; type: functional; details: read-out: GI; procedure, shortened: as §3
# [9] = system: Fusarium sp.; experiment: Antifungal activity against Fusarium sp. assessed as growth inhibition at 6.25 ug/ml; type: functional; details: read-out: GI; procedure, shortened: as §3
# [10] = system: Lindra thalassiae; experiment: Antifungal activity against Lindra thalassiae assessed as growth inhibition at 6.25 ug/ml; type: functional; details: Lindriella thalassiae; read-out: GI; procedure, shortened: as §3
# [11] = system: Fusarium sp.; experiment: Antifungal activity against Fusarium sp. assessed as growth inhibition at 625 ug/ml; type: functional; details: read-out: GI; procedure, shortened: as §3
# [12] = system: HT-29; experiment: Cytotoxicity against human HT-29 cells after 1 to 48 hrs by MTT assay; type: functional, cell-based
# Procedure, shortened: (§4)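 HeLa and HT29 cultured in DMEM with 10% FBS at 37 °C, 5% CO2, exposed to graded concentrations for 1, 3, 6, 12, 24 or 48 h; MTT viability read-out, IC50 at each time point.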
# [13] = system: Lindra thalassiae; experiment: Antifungal activity against Lindra thalassiae assessed as growth inhibition at 625 ug/ml; type: functional; details: Lindriella thalassiae; read-out: GI; procedure, shortened: as §3
# [14] = system: HeLa; experiment: Cytotoxicity against human HeLa cells after 1 to 48 hrs by MTT assay; type: functional, cell-based; procedure, shortened: as §4
# [15] = Antifungal activity against Dendryphiella salina assessed as growth inhibition at 625 ug/ml; type: functional; details: Paradendryphiella salina; procedure, shortened: as §3
MIC [1],MIC [7],SMILES,IC50 [2],inhibition of growth at 62.5 µg/mL [3],growth inhibition (GI) [4],growth inhibition (GI) [5],IC50 [6],inhibition of growth at 62.5 µg/mL [8],inhibition of growth at 6.25 µg/mL [9],inhibition of growth at 6.25 µg/mL [10],inhibition of growth at 625 µg/mL [11],IC50 [12],inhibition of growth at 625 µg/mL [13],IC50 [14],growth inhibition (GI) [15]
> 100 µM,> 100 µM,C[C@@H]1[C@H](O)[C@@H](C)/C=C/C=C/C=C/C=C/C=C/C=C/C=C/[C@H](O[C@@H]2O[C@H](C)[C@@H](O)[C@H](N)[C@@H]2O)C[C@@H]2O[C@](O)(C[C@@H](O)C[C@@H](O)[C@H](O)CC[C@@H](O)C[C@@H](O)CC(=O)O[C@H]1C)C[C@H](O)[C@H]2C(=O)O [AMPHOTERICIN B],10 µM,21%,100%,100%,10 µM,6%,12%,0%,–,–,–,–,–
32 µM,32 µM,C/C1=C/C(=O)OC(C(C)(C)C)CC(O)CCCC(O)CCCC(O)CCCC(O)CCCC(O)CCCC(O)CCCC(O)CCC[C@@H](O)C[C@@H](O)CCC1 (some centres undefined),0.87 µM,100%,60%,0%,0.87 µM,100%,35%,40%,100%,0.87 µM,100%,0.87 µM,100%
–,–,CC(=O)OC1CCCC(O)CCCC(O)CCCC(O)CCCC(O)CCCC(O)CCC[C@@H](O)C[C@@H](O)CCC/C(C)=C\C(=O)OC(C(C)(C)C)CC(O)CCC1 (some centres undefined),12 µM,–,–,–,9.9 µM,–,–,–,–,–,–,–,–
–,–,CC(=O)OC1CCCC(OC(C)=O)CCCC(OC(C)=O)CCCC(OC(C)=O)CCC[C@@H](OC(C)=O)C[C@@H](OC(C)=O)CCC/C(C)=C\C(=O)OC(C(C)(C)C)CC(OC(C)=O)CCCC(OC(C)=O)CCCC(OC(C)=O)CCC1 (some centres undefined),58 µM,–,–,–,18 µM,–,–,–,–,–,–,–,–
